Source: ChEMBL document CHEMBL1149318, “(Z)- and (E)-[2-Fluoro-2-(hydroxymethyl)cyclopropylidene]methylpurines and -pyrimidines, a new class of methylenecyclopropane analogues of nucleosides: synthesis and antiviral activity” (J Med Chem, 2004)

What was measured:
Human betaherpesvirus 5 [1] = experiment: Inhibition of HCMV AD169 replication in HFF cells by CPE inhibition assay; assay type: functional, organism-based; conditions: Human betaherpesvirus 5, AD169, HFF
In short: (§1)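 Cytopathic effect inhibition assay in HFF culture (HCMV AD169; HSV-1 and HSV-2). Cytotoxicity by neutral red uptake.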

[2] = Cytotoxicity against HFF cells; assay type: cell-based; conditions: human
[3] = Cytotoxicity against MT2 cells; assay type: cell-based; conditions: human
In short: (§2)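 Uninfected MT-2 (2 × 10^3 cells) or MT-4 (3 × 10^4 cells) cultured with analogues. Viability read by MTT assay after day 7 (MT-2) or day 5 (MT-4). Run in duplicate.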

Human betaherpesvirus 5 [4] = experiment: Inhibition of HCMV Towne replication in HFF cells by plaque reduction assay; assay type: functional, organism-based; conditions: Human betaherpesvirus 5, Towne
In short: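 Plaque reduction assay in HFF culture with HCMV Towne strain; cytotoxicity by neutral red uptake.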

[5] = Inhibition of HSV2 in Vero cells by plaque reduction assay; assay type: cell-based; conditions: Chlorocebus sabaeus
In short: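 Plaque reduction assay in Vero cells with HSV-1 or HSV-2.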

Human gammaherpesvirus 4 [6] = experiment: Inhibition of EBV replication in Daudi cells by DNA hybridization assay; assay type: functional, organism-based; conditions: human gammaherpesvirus 4, Daudi
In short: (§3)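 EBV DNA hybridization assay in Daudi or H-1 cells; EC50 derived from viral DNA signal. Cytotoxicity for these EBV assays measured in CEM cells.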

Human alphaherpesvirus 2 = experiment: Inhibition of HSV2 in HFF cells by CPE assay; assay type: functional, organism-based; conditions: Human alphaherpesvirus 2, HFF; in short: as §1
[7] = Cytotoxicity against Vero cells; assay type: cell-based; conditions: chlorocebus sabaeus
Human gammaherpesvirus 4 [8] = experiment: Inhibition of EBV replication in H1 cells by DNA hybridization assay; assay type: functional, organism-based; conditions: human gammaherpesvirus 4, H1; in short: as §3
[9] = Cytotoxicity against HFF cells by neutral red uptake assay; assay type: cell-based; conditions: human
In short: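 Human foreskin fibroblast (HFF) cultures, as used for the HCMV assays, exposed to analogues. Cytotoxicity read by neutral red uptake.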

[10] = Cytotoxicity against HFF cells by visual cytotoxicity; assay type: cell-based; conditions: human
In short: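 HFF cultures exposed to analogues. Cytotoxicity scored visually.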

Human alphaherpesvirus 1 [11] = experiment: Inhibition of HSV1 replication in BSC1 cells by ELISA; assay type: functional, organism-based; conditions: Human alphaherpesvirus 1, BSC-1
In short: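 HSV-1 in BSC-1 cells, read by ELISA; cytotoxicity determined in KB cells.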

Human gammaherpesvirus 4 [12] = experiment: Inhibition of EBV replication in Daudi cells by VCA ELISA; assay type: functional, organism-based; conditions: human gammaherpesvirus 4, Daudi
In short: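 Viral capsid antigen (VCA) ELISA in Daudi cells; EC50 from capsid antigen signal. Cytotoxicity measured in CEM cells.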

[13] = Cytotoxicity against Daudi cells; assay type: cell-based; conditions: human
Human alphaherpesvirus 1 [14] = experiment: Inhibition of HSV1 in HFF cells by CPE assay; assay type: functional, organism-based; conditions: Human alphaherpesvirus 1, HFF; in short: as §1
[15] = test system: Human immunodeficiency virus 1; experiment: Inhibition of HIV1 LAI replication in MT2 by CPE assay; assay type: functional, organism-based; conditions: Human immunodeficiency virus 1, LAI
In short: (§4)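 HIV-1 LAI, 100 TCID50, used to infect MT-2 (2 × 10^3) or MT-4 (3 × 10^4) cells, which are then cultured with test analogue. EC50 read by MTT assay on day 7 (MT-2) or day 5 (MT-4). Assays run in duplicate.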

Hepatitis B virus = experiment: Inhibition of HBV replication in 2.2.15 cells by DNA hybridization assay; assay type: functional, organism-based; conditions: HepG2 2.2.15
In short: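 HBV in 2.2.15 cells; viral DNA quantified by DNA hybridization to give EC50.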

Human alphaherpesvirus 1 [16] = experiment: Inhibition of HSV1 in Vero cells by plaque reduction assay; conditions: Human alphaherpesvirus 1, Vero
Human alphaherpesvirus 3 = experiment: Inhibition of VZV replication in HFF cells by CPE assay; assay type: functional, organism-based; conditions: Human alphaherpesvirus 3, HFF
CCRF-CEM = experiment: Cytotoxicity against CEM cells; assay type: functional; conditions: Homo sapiens
[17] = test system: Human immunodeficiency virus 1; experiment: Inhibition of HIV1 LAI replication in MT4 by CPE assay; assay type: functional, organism-based; conditions: Human immunodeficiency virus 1, LAI; in short: as §4
[18] = Cytotoxicity against MT4 cells; assay type: cell-based; conditions: human; in short: as §2
Murid betaherpesvirus 1 = experiment: Inhibition of MCMV replication in MFF cells by plaque reduction assay; assay type: functional, organism-based; conditions: Murid betaherpesvirus 1, MFF
In short: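 MCMV in MEF cells by plaque reduction.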

[19] = Cytotoxicity against MFF cells; assay type: cell-based; conditions: mouse

Row | SMILES | EC50 (Human betaherpesvirus 5 [1]) | CC50 [2] | CC50 [3] | EC50 (Human betaherpesvirus 5 [4]) | EC50 [5] | EC50 (Human gammaherpesvirus 4 [6]) | EC50 (Human alphaherpesvirus 2) | CC50 [7] | EC50 (Human gammaherpesvirus 4 [8]) | CC50 [9] | CC50 [10] | EC50 (Human alphaherpesvirus 1 [11]) | EC50 (Human gammaherpesvirus 4 [12]) | CC50 [13] | EC50 (Human alphaherpesvirus 1 [14]) | EC50 [15] | EC50 (Hepatitis B virus) | EC50 (Human alphaherpesvirus 1 [16]) | EC50 (Human alphaherpesvirus 3) | CC50 (CCRF-CEM) | also measured
1 | Cc1cn(/C=C2/CC2(F)CO)c(=O)[nH]c1=O (stereo unspecified) | > 442 µM | > 400 µM | > 100 µM | > 100 µM | > 50 µM | 4.4 µM | > 80 µM | > 100 µM | 2.5 µM | > 442 µM | > 100 µM | 2.5 µM | 51.7 µM | > 221 µM | > 80 µM | > 100 µM | > 20 µM | > 50 µM | 0.62 µM | > 100 µM | –
2 | Nc1nc2c(ncn2/C=C2/CC2(F)CO)c(=O)[nH]1 (stereo unspecified) | > 79.6 µM | > 400 µM | > 100 µM | > 100 µM | > 50 µM | – | > 80 µM | > 100 µM | > 20 µM | > 398 µM | > 100 µM | > 100 µM | 4.8 µM | > 199 µM | > 80 µM | > 100 µM | > 20 µM | > 50 µM | > 79.6 µM | > 100 µM | –
3 | Cc1cn(/C=C2\CC2(F)CO)c(=O)[nH]c1=O (stereo unspecified) | > 442 µM | > 400 µM | > 100 µM | > 100 µM | > 50 µM | – | > 80 µM | > 100 µM | > 20 µM | > 442 µM | > 100 µM | 40 µM | > 221 µM | > 221 µM | > 80 µM | > 100 µM | > 20 µM | > 50 µM | > 442 µM | > 100 µM | –
4 | Nc1ncnc2c1ncn2/C=C1\CC1(F)CO (stereo unspecified) | > 16.7 µM | > 400 µM | > 100 µM | 20 µM | > 50 µM | – | > 80 µM | > 100 µM | – | > 417 µM | > 100 µM | 30 µM | – | > 209 µM | > 80 µM | 2.3 µM | 15 µM | > 50 µM | > 83.4 µM | > 100 µM | EC50 [17]: 7.6 µM; CC50 [18]: > 100 µM
5 | Nc1ncnc2c1ncn2/C=C1/CC1(F)CO (stereo unspecified) | 6 µM | > 400 µM | > 100 µM | 3.6 µM | > 50 µM | – | > 80 µM | > 100 µM | 13.8 µM | > 425 µM | > 100 µM | > 100 µM | 1.45 µM | > 213 µM | > 80 µM | 12 µM | > 20 µM | > 50 µM | 14 µM | > 100 µM | EC50 [17]: 22 µM; CC50 [18]: > 100 µM; EC50 (Murid betaherpesvirus 1): 69.3 µM; CC50 [19]: > 425 µM
6 | Nc1ccn(/C=C2\CC2(F)CO)c(=O)n1 (stereo unspecified) | > 474 µM | > 400 µM | > 100 µM | > 100 µM | > 50 µM | 94.8 µM | > 80 µM | > 100 µM | > 20 µM | > 474 µM | > 100 µM | > 100 µM | 0.76 µM | > 237 µM | > 80 µM | > 100 µM | > 20 µM | > 50 µM | 14.7 µM | > 100 µM | –
7 | Nc1nc2c(ncn2COCCO)c(=O)[nH]1 [ACYCLOVIR] | – | > 444 µM | – | – | – | 5.3 µM | – | – | – | – | – | 10 µM | – | > 222 µM | – | – | – | – | – | – | –
8 | Nc1ccn(/C=C2/CC2(F)CO)c(=O)n1 (stereo unspecified) | > 474 µM | > 400 µM | > 100 µM | > 100 µM | > 50 µM | 28.4 µM | > 80 µM | > 100 µM | > 20 µM | > 474 µM | > 100 µM | > 100 µM | < 0.38 µM | > 237 µM | > 80 µM | > 100 µM | > 20 µM | > 50 µM | 0.62 µM | > 100 µM | –
9 | Nc1nc2c(ncn2/C=C2\CC2(F)CO)c(=O)[nH]1 (stereo unspecified) | > 79.6 µM | > 400 µM | > 100 µM | > 100 µM | > 50 µM | – | > 80 µM | > 100 µM | > 20 µM | > 398 µM | > 100 µM | 90 µM | < 0.32 µM | > 199 µM | > 80 µM | > 100 µM | > 20 µM | > 50 µM | > 79.6 µM | > 100 µM | –
10 | Nc1ccn([C@@H]2CS[C@H](CO)O2)c(=O)n1 [LAMIVUDINE] | – | – | – | – | – | – | – | – | – | – | – | – | – | – | – | – | – | – | – | > 100 µM | –
11 | Nc1nc2c(ncn2COC(CO)CO)c(=O)[nH]1 [GANCICLOVIR] | 2.2 µM | – | – | 2.1 µM | – | – | – | – | – | > 392 µM | > 100 µM | – | – | – | – | – | – | > 50 µM | – | – | –
12 | Cc1cn([C@H]2C[C@H](N=[N+]=[N-])[C@@H](CO)O2)c(=O)[nH]c1=O [ZIDOVUDINE] | – | – | > 10 µM | – | – | – | – | – | – | – | – | – | – | – | – | 0.02 µM | – | – | – | – | –
